ChEMBL document CHEMBL1126865, “Structure-activity relationship within a series of pyrazolidinone antibacterial agents. 2. Effect of side-chain modification on in vitro activity and pharmacokinetic parameters” (J Med Chem, 1993)
≈ marks a conversion by molar mass, not a printed value.

Columns and labels:
Klebsiella aerogenes = test: In vitro antibacterial activity against Enterobacter aerogenes C32; format: functional
Escherichia coli = test: In vitro antibacterial activity against Escherichia coli EC14; format: functional
Haemophilus influenzae = test: In vitro antibacterial activity against Haemophilus influenza C.L; format: functional
Klebsiella pneumoniae = test: In vitro antibacterial activity against Klebsiella X26; format: functional
Pseudomonas aeruginosa = test: In vitro antibacterial activity against Pseudomonas PS72; format: functional
[1] = test system: Staphylococcus epidermidis; test: In vitro antibacterial activity against Staphylococcus epidermidis 222; format: functional
Staphylococcus aureus = test: In vitro antibacterial activity against Staphylococcus aureus X1.1; format: functional
Streptococcus pneumoniae = test: In vitro antibacterial activity against Streptococcus pneumoniae PARK; format: functional
[2] = Plasma half-life in monkey after intravenous administration; format: ADME, organism-based; conditions: simiiformes
Summary of the method: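 Male rhesus monkeys (n = 3) dosed iv at 30 mg/kg in 0.9% saline; plasma sampled from cephalic vein over 3 h. Drug levels by agar well diffusion bioassay (E. coli ATCC4157 or Proteus providentia XC24) against standard curves in spiked plasma. Samples stored at -70 °C. Half-life = 0.693/β, β the terminal slope of plasma vs time curve.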

[3] = Plasma half-life in rats after intravenous administration; format: ADME, organism-based; conditions: rat
Summary of the method: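 Male Sprague-Dawley rats were given 20 mg/kg IV in 0.9% saline through an indwelling jugular cannula, which was also used for serial blood sampling. Plasma and cumulative urine (citrate pH 6.5, metabolism cages) were collected over 6 h and stored at -70 °C. Levels were measured by agar well diffusion bioassay against standard curves in plasma or citrate. Half-life = 0.693/β; recovery as % of dose.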

[4] = Plasma half-life in human after intravenous administration; format: ADME, organism-based

MIC (Klebsiella aerogenes) | MIC (Escherichia coli) | MIC (Haemophilus influenzae) | MIC (Klebsiella pneumoniae) | MIC (Pseudomonas aeruginosa) | MIC [1] | MIC (Staphylococcus aureus) | MIC (Streptococcus pneumoniae) | half-life [2] | half-life [3] | half-life [4] | Compound
0.5 µg/mL (≈ 1.2 µM) | 0.125 µg/mL (≈ 0.299 µM) | 0.125 µg/mL (≈ 0.299 µM) | 0.06 µg/mL (≈ 0.144 µM) | > 128 µg/mL | 16 µg/mL (≈ 38.3 µM) | 32 µg/mL (≈ 76.7 µM) | 0.125 µg/mL (≈ 0.299 µM) | – | – | – | C=CCO/N=C(/C(=O)N[C@H]1CN2CC(C#N)=C(C(=O)O)N2C1=O)c1csc(N)n1
1 µg/mL (≈ 2.06 µM) | 0.25 µg/mL (≈ 0.514 µM) | 0.125 µg/mL (≈ 0.257 µM) | 0.03 µg/mL (≈ 0.0617 µM) | > 128 µg/mL | 4 µg/mL (≈ 8.22 µM) | 4 µg/mL (≈ 8.22 µM) | 0.06 µg/mL (≈ 0.123 µM) | – | – | – | CCCCO/N=C(/C(=O)N[C@H]1CN2CC(S(C)(=O)=O)=C(C(=O)O)N2C1=O)c1csc(N)n1
– | – | – | – | – | – | – | – | 44 min | 15 min | 96 min | CO/N=C(\C(=O)N[C@@H]1C(=O)N2C(C(=O)O)=CCS[C@H]12)c1csc(N)n1 [CEFTIZOXIME]
2 µg/mL (≈ 3.93 µM) | 1 µg/mL (≈ 1.96 µM) | 0.5 µg/mL (≈ 0.981 µM) | 0.5 µg/mL (≈ 0.981 µM) | 128 µg/mL (≈ 251 µM) | 32 µg/mL (≈ 62.8 µM) | 16 µg/mL (≈ 31.4 µM) | 4 µg/mL (≈ 7.85 µM) | – | – | – | CCN1CCN(C(=O)N[C@@H](C(=O)N[C@H]2CN3CC(C#N)=C(C(=O)O)N3C2=O)c2ccccc2)C(=O)C1=O
128 µg/mL (≈ 392 µM) | 32 µg/mL (≈ 98.1 µM) | 32 µg/mL (≈ 98.1 µM) | 32 µg/mL (≈ 98.1 µM) | > 128 µg/mL | 32 µg/mL (≈ 98.1 µM) | 16 µg/mL (≈ 49 µM) | 8 µg/mL (≈ 24.5 µM) | – | – | – | N#CC1=C(C(=O)O)N2C(=O)[C@@H](NC(=O)Cc3ccccc3)CN2C1
0.125 µg/mL (≈ 0.233 µM) | 0.125 µg/mL (≈ 0.233 µM) | 0.125 µg/mL (≈ 0.233 µM) | 0.03 µg/mL (≈ 0.0558 µM) | > 128 µg/mL | 8 µg/mL (≈ 14.9 µM) | 8 µg/mL (≈ 14.9 µM) | 0.125 µg/mL (≈ 0.233 µM) | – | – | – | CS(=O)(=O)C1=C(C(=O)O)N2C(=O)[C@@H](NC(=O)/C(=N/OCCBr)c3csc(N)n3)CN2C1
2 µg/mL (≈ 4.01 µM) | 0.5 µg/mL (≈ 1 µM) | 0.25 µg/mL (≈ 0.501 µM) | 0.06 µg/mL (≈ 0.12 µM) | > 128 µg/mL | 8 µg/mL (≈ 16 µM) | 4 µg/mL (≈ 8.02 µM) | 0.06 µg/mL (≈ 0.12 µM) | – | – | – | CC(C)=CCO/N=C(/C(=O)N[C@H]1CN2CC(S(C)(=O)=O)=C(C(=O)O)N2C1=O)c1csc(N)n1
1 µg/mL (≈ 2.27 µM) | 0.25 µg/mL (≈ 0.568 µM) | 0.5 µg/mL (≈ 1.14 µM) | 0.125 µg/mL (≈ 0.284 µM) | > 128 µg/mL | 16 µg/mL (≈ 36.4 µM) | 32 µg/mL (≈ 72.8 µM) | 0.5 µg/mL (≈ 1.14 µM) | – | – | – | N#CC1=C(C(=O)O)N2C(=O)[C@@H](NC(=O)/C(=N/OCCCl)c3csc(N)n3)CN2C1
